From ChEMBL document CHEMBL4814057, “4-4-(Anilinomethyl)-3-[4-(trifluoromethyl)phenyl]-1H-pyrazol-1-ylbenzoic acid derivatives as potent anti-gram-positive bacterial agents” (Eur J Med Chem, 2021)
Values after ≈ are worked out from the molar mass of the structure shown. Active and inactive are the calls of the source. The rule behind the calls is not given here.

Tests used:
Staphylococcus aureus [1] = test: Antibiofilm activity against Staphylococcus aureus UAMS-1 assessed as destruction catheter-associated biofilm formation measured after 48 hrs (reference value: 1.53 x 10^8); assay type: functional
Procedure, shortened: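 Plasma-coated catheters colonised for 24 h at 37 °C with gentle shaking, starting from ~1 × 10^7 CFU of MSSA UAMS-1 in biofilm medium (TSB plus glucose and NaCl). […] Medium renewed at 24 h. Catheters (n = 3) sonicated at 48 h and plated on TSA for CFU per catheter.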

Enterococcus faecium [2] = test: Antimicrobial activity against vancomycin-resistant Enterococcus faecium clinical isolate 1088168 by CLSI-based broth microdilution assay; assay type: functional
Staphylococcus aureus [3] = test: Antibacterial activity against methicillin resistant Staphylococcus aureus ATCC 700699 persisters assessed as reduction in viability at 64 times MIC by colony counting method; assay type: functional, organism-based
Procedure, shortened: (§1)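 Stationary-phase S. aureus from overnight CAMHB culture (35 °C, 200 rpm), washed thrice in PBS, diluted to ~5 × 10^8 CFU/ml. Incubated with antibiotic at 35 °C, 200 rpm. Aliquots taken at set times, washed, serially diluted in PBS, drop-plated (6 × 6) on TSA with 5% sheep blood. Colonies counted after 18–20 h at 35 °C. Triplicates.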

Staphylococcus aureus [4] = test: Antimicrobial activity against Staphylococcus aureus ATCC 29213 assessed as inhibition of cell wall synthesis at 8 times MIC measured by liquid scintillation counter; assay type: functional
Procedure, shortened: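 Early-exponential S. aureus ATCC 29213 resuspended in M9 minimal medium. Drug added at 8x MIC, pre-incubated 30 min at 37 °C. [14C]N-acetylglucosamine (0.4 µCi/reaction) added, 45 min at 37 °C. Stopped with 8% SDS, heated 95 °C for 30 min, spotted onto nitrocellulose filters, washed with 0.1% SDS. Counted by liquid scintillation. Triplicate.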

Staphylococcus aureus [5] = test: Antimicrobial activity against antibiotic-resistant Staphylococcus aureus BM-2312 assessed as bacterial growth inhibitions by CLSI protocol based microdilution method; assay type: functional
Bacillus subtilis = test: Antimicrobial activity against Bacillus subtilis ATCC 6623 assessed as bacterial growth inhibitions by CLSI protocol based microdilution method; assay type: functional
Procedure, shortened: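 Broth microdilution starting at 50 µg/ml with 2-fold serial dilutions; run in triplicate.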

Staphylococcus aureus [6] = test: Antimicrobial activity against methicillin-resistant Staphylococcus aureus clinical isolate 1088064 by CLSI-based broth microdilution assay; assay type: functional
Staphylococcus aureus [7] = test: Antimicrobial activity against methicillin-sensitive Staphylococcus aureus clinical isolate 1088105 by CLSI-based broth microdilution assay; assay type: functional
Enterococcus faecium [8] = test: Antimicrobial activity against vancomycin-resistant Enterococcus faecium clinical isolate 1100440 by CLSI-based broth microdilution assay; assay type: functional
Staphylococcus aureus [9] = test: Antimicrobial activity against methicillin-sensitive Staphylococcus aureus clinical isolate 1088626 by CLSI-based broth microdilution assay; assay type: functional
Enterococcus faecium [10] = test: Antimicrobial activity against vancomycin-resistant Enterococcus faecium clinical isolate 1088228 by CLSI-based broth microdilution assay; assay type: functional
Enterococcus faecium [11] = test: Antimicrobial activity against vancomycin-resistant Enterococcus faecium clinical isolate 1088925 by CLSI-based broth microdilution assay; assay type: functional
Staphylococcus aureus [12] = test: Antibacterial activity against vancomycin-intermediate susceptible Staphylococcus aureus ATCC 25923 assessed as bacterial growth inhibition by measuring fold increase in MIC between 8 passages by broth dilution method; assay type: functional
Enterococcus faecium [13] = test: Antimicrobial activity against vancomycin-resistant Enterococcus faecium clinical isolate 1091282 by CLSI-based broth microdilution assay; assay type: functional
Enterococcus faecium [14] = test: Antimicrobial activity against vancomycin-resistant Enterococcus faecium clinical isolate 1089544 by CLSI-based broth microdilution assay; assay type: functional
Staphylococcus aureus [15] = test: Antibacterial activity against methicillin resistant Staphylococcus aureus ATCC 700699 persisters assessed as reduction in viability at 16 times MIC by colony counting method; assay type: functional, organism-based; procedure, shortened: as §1
Enterococcus faecium [16] = test: Antimicrobial activity against vancomycin-resistant Enterococcus faecium clinical isolate 1094112 by CLSI-based broth microdilution assay; assay type: functional
Staphylococcus aureus [17] = test: Antimicrobial activity against methicillin-resistant Staphylococcus aureus clinical isolate 1088610 by CLSI-based broth microdilution assay; assay type: functional
Staphylococcus aureus [18] = test: Antimicrobial activity against methicillin-resistant Staphylococcus aureus ATCC 700699 assessed as bacterial growth inhibitions by CLSI protocol based microdilution method; assay type: functional
Enterococcus faecium [19] = test: Antimicrobial activity against vancomycin-resistant Enterococcus faecium clinical isolate 1091563 by CLSI-based broth microdilution assay; assay type: functional
Staphylococcus aureus [20] = test: Antimicrobial activity against methicillin-sensitive Staphylococcus aureus ATCC 29213 by CLSI-based broth microdilution assay; assay type: functional
Staphylococcus aureus [21] = test: Antimicrobial activity against methicillin-resistant Staphylococcus aureus clinical isolate 1089106 by CLSI-based broth microdilution assay; assay type: functional
Enterococcus faecium [22] = test: Antimicrobial activity against vancomycin-resistant Enterococcus faecium clinical isolate 1091720 by CLSI-based broth microdilution assay; assay type: functional
Staphylococcus aureus [23] = test: Antimicrobial activity against methicillin-resistant Staphylococcus aureus clinical isolate 1088888 by CLSI-based broth microdilution assay; assay type: functional
Enterococcus faecalis = test: Antimicrobial activity against vancomycin-susceptible Enterococcus faecalis ATCC 29212 assessed as bacterial growth inhibitions by CLSI protocol based microdilution method
Staphylococcus aureus [24] = test: Antimicrobial activity against methicillin-susceptible Staphylococcus aureus ATCC 25923 assessed as bacterial growth inhibitions by CLSI protocol based microdilution method; assay type: functional
Enterococcus faecium [25] = test: Antimicrobial activity against vancomycin-resistant Enterococcus faecium ATCC 700221 assessed as bacterial growth inhibitions by CLSI protocol based microdilution method; assay type: functional
Enterococcus faecium [26] = test: Antimicrobial activity against vancomycin-resistant Enterococcus faecium clinical isolate 1088051 by CLSI-based broth microdilution assay; assay type: functional

For CN[C@H](CC(C)C)C(=O)N[C@H]1C(=O)N[C@@H](CC(N)=O)C(=O)N[C@H]2C(=O)N[C@H]3C(=O)N[C@H](C(=O)N[C@H](C(=O)O)c4cc(O)cc(O)c4-c4cc3ccc4O)[C@H](O)c3ccc(c(Cl)c3)Oc3cc2cc(c3O[C@@H]2O[C@H](CO)[C@@H](O)[C@H](O)[C@H]2O[C@H]2C[C@](C)(N)[C@H](O)[C@H](C)O2)Oc2ccc(cc2Cl)[C@H]1O [VANCOMYCIN], the Activity (Staphylococcus aureus [1]) was 1.16 10^7CFU, the MIC (Enterococcus faecium [2]) was greater than 64 µg/mL and the Activity (Staphylococcus aureus [3]) was “inactive”. The “inhibition (INH)” value (Staphylococcus aureus [4]) was 87.3%, the MIC (Staphylococcus aureus [5]) was 0.78 µg/mL (≈ 0.538 µM) and the MIC (Bacillus subtilis) was 0.19 µg/mL (≈ 0.131 µM). It also gave an MIC (Staphylococcus aureus [6]) of 64 µg/mL (≈ 44.2 µM), an MIC (Staphylococcus aureus [7]) of 0.25 µg/mL (≈ 0.173 µM) and an MIC (Enterococcus faecium [8]) greater than 64 µg/mL. It also gave an MIC (Staphylococcus aureus [9]) of 0.25 µg/mL (≈ 0.173 µM), an MIC (Enterococcus faecium [10]) greater than 64 µg/mL and an MIC (Enterococcus faecium [11]) greater than 64 µg/mL. For the same molecule, the Activity (Staphylococcus aureus [12]) was “inactive”, the MIC (Enterococcus faecium [13]) was greater than 64 µg/mL and the MIC (Enterococcus faecium [14]) was greater than 64 µg/mL. For the same molecule, the Activity (Staphylococcus aureus [15]) was “inactive”, the MIC (Enterococcus faecium [16]) was greater than 64 µg/mL and the MIC (Staphylococcus aureus [17]) was 64 µg/mL (≈ 44.2 µM). The MIC (Staphylococcus aureus [18]) was 3.12 µg/mL (≈ 2.15 µM), the MIC (Enterococcus faecium [19]) was 64 µg/mL (≈ 44.2 µM) and the MIC (Staphylococcus aureus [20]) was 0.25 µg/mL (≈ 0.173 µM). For the same molecule, the MIC (Staphylococcus aureus [21]) was 64 µg/mL (≈ 44.2 µM), the MIC (Enterococcus faecium [22]) was 64 µg/mL (≈ 44.2 µM) and the MIC (Staphylococcus aureus [23]) was greater than 64 µg/mL. For the same molecule, the MIC (Enterococcus faecalis) was 3.12 µg/mL (≈ 2.15 µM), the MIC (Staphylococcus aureus [24]) was 0.78 µg/mL (≈ 0.538 µM) and the MIC (Enterococcus faecium [25]) was greater than 50 µg/mL. It also gave an MIC (Enterococcus faecium [26]) of 64 µg/mL (≈ 44.2 µM).
